What was measured:
HEK-293T = assay: Incucyte cell viability with HEK293T; format: toxicity, cell-based; settings: human, 10 µM, compound concentration 10 uM; also: filed as whole numbers so only -1 and 0 and 1 occur
Fibroblast = assay: Multiplex assay against human fibroblast; format: toxicity, cell-based
How it was run: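 Live cells were stained at seeding with Hoechst33342, BioTracker Green Microtubule Cytoskeleton Dye, MitoTracker Red and Annexin V Alexa Fluor 680. Following compound addition, they were imaged on a CQ1 microscope at 37°C and 5% CO2 and gated by CellPathfinder machine learning into Hoechst high-intensity objects or normal cells, with normal cells split into healthy, pyknosed or fragmented nuclei and pyknosed cells into mitotic or apoptotic. Tubulin, mitochondrial-mass and membrane-permeability phenotypes are per cents of healthy-nucleus cells.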

[1] = 12 h, 1 µM, compound concentration 1 uM, replicate 1
[2] = 12 h, 1 µM, compound concentration 1 uM, replicate 2
[3] = 12 h, 10 µM, compound concentration 10 uM, replicate 1
[4] = 12 h, 10 µM, compound concentration 10 uM, replicate 2
[5] = 24 h, 1 µM, compound concentration 1 uM, replicate 1
[6] = 24 h, 1 µM, compound concentration 1 uM, replicate 2

CCCc1cc(C)[nH]c(=O)c1CNC(=O)c1cc(-c2ccc(N3CCN(C(C)C)CC3)nc2)cc2c1cnn2C(C)C
Growth Rate (HEK-293T; 6 h, replicate number 1, timepoint 6 hours): 0
Growth Rate (HEK-293T; 12 h, replicate number 1, timepoint 12 hours): 0
Growth Rate (HEK-293T; 18 h, replicate number 1, timepoint 18 hours): 0
Growth Rate (HEK-293T; 24 h, replicate number 1, timepoint 24 hours): 0
Population Apoptotic (%) (Fibroblast; [1]): 73%
Population Fragmented Nuclei (%) (Fibroblast; [1]): 26%
Population Healthy Nuclei (%) (Fibroblast; [1]): 41%
Population Hoechst High Intensity Objects (%) (Fibroblast; [1]): 22%
Population Membrane Permeable-Phenotype (%) (Fibroblast; [1]): 4%
Population Mitochondria Different-Phenotype (%) (Fibroblast; [1]): 32%
Population Mitotic Cells (%) (Fibroblast; [1]): 26%
Population Normal (%) (Fibroblast; [1]): 77%
Population Pyknosed Nuclei (%) (Fibroblast; [1]): 31%
Population Tubulin-Different-Phenotype (%) (Fibroblast; [1]): 52%
Total Cell Count (Fibroblast; [1]): 77
Population Apoptotic (%) (Fibroblast; [2]): 20%
Population Fragmented Nuclei (%) (Fibroblast; [2]): 19%
Population Healthy Nuclei (%) (Fibroblast; [2]): 70%
Population Hoechst High Intensity Objects (%) (Fibroblast; [2]): 10%
Population Membrane Permeable-Phenotype (%) (Fibroblast; [2]): 8%
Population Mitochondria Different-Phenotype (%) (Fibroblast; [2]): 91%
Population Mitotic Cells (%) (Fibroblast; [2]): 80%
Population Normal (%) (Fibroblast; [2]): 89%
Population Pyknosed Nuclei (%) (Fibroblast; [2]): 9%
Population Tubulin-Different-Phenotype (%) (Fibroblast; [2]): 94%
Total Cell Count (Fibroblast; [2]): 56
Population Apoptotic (%) (Fibroblast; [3]): 48%
Population Fragmented Nuclei (%) (Fibroblast; [3]): 24%
Population Healthy Nuclei (%) (Fibroblast; [3]): 32%
Population Hoechst High Intensity Objects (%) (Fibroblast; [3]): 29%
Population Membrane Permeable-Phenotype (%) (Fibroblast; [3]): 6%
Population Mitochondria Different-Phenotype (%) (Fibroblast; [3]): 21%
Population Mitotic Cells (%) (Fibroblast; [3]): 51%
Population Normal (%) (Fibroblast; [3]): 70%
Population Pyknosed Nuclei (%) (Fibroblast; [3]): 42%
Population Tubulin-Different-Phenotype (%) (Fibroblast; [3]): 69%
Total Cell Count (Fibroblast; [3]): 143
Population Apoptotic (%) (Fibroblast; [4]): 85%
Population Fragmented Nuclei (%) (Fibroblast; [4]): 13%
Population Healthy Nuclei (%) (Fibroblast; [4]): 47%
Population Hoechst High Intensity Objects (%) (Fibroblast; [4]): 5%
Population Membrane Permeable-Phenotype (%) (Fibroblast; [4]): 79%
Population Mitochondria Different-Phenotype (%) (Fibroblast; [4]): 100%
Population Mitotic Cells (%) (Fibroblast; [4]): 14%
Population Normal (%) (Fibroblast; [4]): 94%
Population Pyknosed Nuclei (%) (Fibroblast; [4]): 38%
Population Tubulin-Different-Phenotype (%) (Fibroblast; [4]): 100%
Total Cell Count (Fibroblast; [4]): 57
Population Apoptotic (%) (Fibroblast; [5]): 31%
Population Fragmented Nuclei (%) (Fibroblast; [5]): 30%
Population Healthy Nuclei (%) (Fibroblast; [5]): 47%
Population Hoechst High Intensity Objects (%) (Fibroblast; [5]): 16%
Population Membrane Permeable-Phenotype (%) (Fibroblast; [5]): 11%
Population Mitochondria Different-Phenotype (%) (Fibroblast; [5]): 20%
Population Mitotic Cells (%) (Fibroblast; [5]): 68%
Population Normal (%) (Fibroblast; [5]): 83%
Population Pyknosed Nuclei (%) (Fibroblast; [5]): 22%
Population Tubulin-Different-Phenotype (%) (Fibroblast; [5]): 85%
Total Cell Count (Fibroblast; [5]): 86
Population Apoptotic (%) (Fibroblast; [6]): 33%
Population Fragmented Nuclei (%) (Fibroblast; [6]): 20%
Population Healthy Nuclei (%) (Fibroblast; [6]): 51%
Population Hoechst High Intensity Objects (%) (Fibroblast; [6]): 10%
Population Membrane Permeable-Phenotype (%) (Fibroblast; [6]): 10%
Population Mitochondria Different-Phenotype (%) (Fibroblast; [6]): 78%
Population Mitotic Cells (%) (Fibroblast; [6]): 66%
Population Normal (%) (Fibroblast; [6]): 90%
Population Pyknosed Nuclei (%) (Fibroblast; [6]): 27%
Population Tubulin-Different-Phenotype (%) (Fibroblast; [6]): 82%
Total Cell Count (Fibroblast; [6]): 53

From ChEMBL document CHEMBL4689842, “EUbOPEN Chemogenomics Library wave 1” (2021)
